ChEMBL document CHEMBL3997808 (J Med Chem, 2017)
pIC50: −log10 of the molar value. Converted amounts (≈) assume the structure as drawn.

Columns and labels:
[1] = Lipophilicity, log D of the compound at pH 7.4 by RP-HPLC method; assay type: physicochemical; conditions: buffer
Method in brief: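 Chromatographic hydrophobicity index (CHI) log D at pH 7.4, calculated from the retention time in a fast-gradient reverse-phase HPLC run.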

[2] = (§1) AUC (0 to infinity) in rat at 2 mg/kg, po; assay type: ADME, organism-based; design: dose 2 mg/kg, route oral, time infinity; conditions: in vivo
[3] = target: T1, Receptor-interacting serine/threonine-protein kinase 1 (Homo sapiens, UniProt Q13546); assay: Inhibition of human RIP1 (1 to 375 residues) expressed in baculovirus infected insect cells preincubated for 1 hr followed by ATP addition measured after 5 hrs by ADP-Glo luminescence assay
T1 sequence (Q13546 whole entry): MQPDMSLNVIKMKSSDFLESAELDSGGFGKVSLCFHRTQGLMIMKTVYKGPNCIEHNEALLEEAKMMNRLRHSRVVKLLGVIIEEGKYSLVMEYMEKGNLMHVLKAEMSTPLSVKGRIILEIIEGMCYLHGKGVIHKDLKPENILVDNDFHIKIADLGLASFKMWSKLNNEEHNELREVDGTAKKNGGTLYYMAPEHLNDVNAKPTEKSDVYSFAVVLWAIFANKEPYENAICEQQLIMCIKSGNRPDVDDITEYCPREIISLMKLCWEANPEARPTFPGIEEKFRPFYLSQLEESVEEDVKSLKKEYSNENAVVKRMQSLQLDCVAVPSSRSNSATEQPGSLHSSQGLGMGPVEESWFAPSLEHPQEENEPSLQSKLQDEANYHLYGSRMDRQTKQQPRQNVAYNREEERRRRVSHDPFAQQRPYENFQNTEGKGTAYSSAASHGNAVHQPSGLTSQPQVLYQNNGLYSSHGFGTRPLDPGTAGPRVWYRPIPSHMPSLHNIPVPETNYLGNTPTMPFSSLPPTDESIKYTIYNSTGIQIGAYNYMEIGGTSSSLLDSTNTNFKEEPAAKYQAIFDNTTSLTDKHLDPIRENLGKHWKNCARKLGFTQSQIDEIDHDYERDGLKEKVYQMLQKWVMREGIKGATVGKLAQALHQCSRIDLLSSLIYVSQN

[4] = target: T1, Receptor-interacting serine/threonine-protein kinase 1; assay: Displacement of (14-(2-{[3-({2-{[4-(cyanomethyl)phenyl]amino}-6-[(5-cyclopropyl-1H-pyrazol-3-yl)-amino]-4-pyrimidinyl}amino)propyl]amino}-2-oxoethyl)-16,16,18,18-tetramethyl-6,7,7a,8a,9,10,16,18-octahydrobenzo[2'',3'']indolizino-[8'',7'':5',6']pyrano[3',2':3,4]pyrido[1,2-a]indol-5-ium-2-sulfonate from human RIP1 (1 to 375 residues) expressed in baculovirus infected insect cells measured for 50 min
Rattus norvegicus [5] = assay: as §1; assay type: ADME, organism-based; design: dose 2 mg/kg, route oral, time infinity; conditions: in vivo, BLD = below limit of detection
[6] = Solubility of the compound in FaSSIF; assay type: physicochemical
[7] = Drug level in rat hepatocytes treated with GSK2982772 at 10 uM measured up to 4 hrs; assay type: ADME, cell-based, Hepatocyte
Method in brief: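 Compound at 10 μM was incubated with hepatocyte suspensions at 1 million cells/mL. Incubation ran at 37°C under 5% CO2:95% O2 for up to 4 h.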

Rattus norvegicus [8] = assay: Volume of distribution in rat at 2 mg/kg, po; assay type: ADME, organism-based; conditions: in vivo
[9] = Clearance in rat at 2 mg/kg, po; assay type: ADME, organism-based; conditions: in vivo

chromatographic logD [1] | AUC(0-inf) [2] [ng·h/mL] | pIC50 [3] | pIC50 [4] | SMILES | also measured
6 | 7 | – | – | CN1C(=O)[C@@H](NC(=O)c2cc(Cc3ccccc3)on2)CCc2ccccc21 | –
– | 2200 | – | – | O=C(N[C@H]1COc2ccccc2NC1=O)c1cc(Cc2ccccc2)on1 | –
6.4 | – | 8.70 | – | CN1C(=O)[C@@H](NC(=O)c2cc(Cc3ccccc3)ccn2)COc2ccccc21 | –
– | – | – | < 5.00 | CN(C(=O)c1cc(Cc2ccccc2)on1)[C@H]1COc2ccccc2NC1=O | –
– | – | – | 4.90 | Cc1cc(C(=O)N[C@H]2COc3ccccc3N(C)C2=O)no1 | –
6.2 | – | – | – | CN1C(=O)[C@@H](NC(=O)c2cc(Cc3ccccc3)on2)CSc2ccccc21 | AUC (Rattus norvegicus [5]): Bld
– | 380 | – | 6.70 | O=C(N[C@H]1CCOc2ccccc2NC1=O)c1cc(Cc2ccccc2)on1 | –
– | 1100 | 9.49 | – | COC(=O)Nc1ccc2c(c1)N(C)C(=O)[C@@H](NC(=O)c1cc(Cc3ccccc3)on1)CO2 | –
5.4 | 33 | 9.30 | – | CN1C(=O)[C@@H](NC(=O)c2noc(Cc3ccccc3)n2)COc2ccccc21 | –
– | – | – | < 5.00 | O=C(N[C@H]1CO[C@@H]2CCCC[C@H]2NC1=O)c1cc(Cc2ccccc2)on1 | –
5 | 240 | 10.10 | – | CN1C(=O)[C@@H](NC(=O)c2nnn(Cc3ccccc3)n2)COc2ccccc21 | –
– | – | – | 7.00 | CCCCCc1cc(C(=O)N[C@H]2COc3ccccc3N(C)C2=O)no1 | –
6 | 82 | 8.30 | – | CN1C[C@H](NC(=O)c2cc(Cc3ccccc3)on2)C(=O)N(C)c2ccccc21 | –
4 | 2900 | – | 7.20 | CN1C(=O)[C@@H](NC(=O)c2cnn(Cc3ccccc3)c2)COc2ccccc21 | –
– | – | 9.20 | – | CN1C(=O)[C@@H](NC(=O)c2cc(Cc3ccccc3)on2)COc2ccc(NS(C)(=O)=O)cc21 | –
– | – | – | < 5.00 | O=C(N[C@H]1COc2ccccc2N(C2CC2)C1=O)c1cc(Cc2ccccc2)on1 | –
– | 600 | 9.00 | – | CN1C(=O)[C@@H](NC(=O)c2cc(Cc3ccccc3)on2)COc2ccc(-c3cc[nH]n3)cc21 | –
4.2 | 660 | 9.40 | – | CN1C(=O)[C@@H](NC(=O)c2cn(Cc3ccccc3)cn2)COc2ccccc21 | –
5.6 | 55 | 10.30 | – | CN1C(=O)[C@@H](NC(=O)c2ncc(Cc3ccccc3)o2)COc2ccccc21 | –

The next lines start with the compound.

SMILES | chromatographic logD [1] | AUC(0-inf) [2] [ng·h/mL] | pIC50 [3] | pIC50 [4] | also measured
CC(=O)Nc1ccc2c(c1)N(C)C(=O)[C@@H](NC(=O)c1cc(Cc3ccccc3)on1)CO2 | – | 450 | 9.49 | – | –
CN1C(=O)[C@@H](NC(=O)c2cn(Cc3ccccc3)nn2)COc2ccccc21 | 4.6 | 1300 | 9.00 | – | –
CN1C(=O)[C@@H](NC(=O)c2ncn(Cc3ccccc3)n2)COc2ccccc21 | 4.2 | 280 | 9.20 | – | –
O=C(NC1Cc2ccccc2NC1=O)c1cc(Cc2ccccc2)on1 (configuration not stated) | – | – | – | < 5.00 | –
CN1C(=O)[C@@H](NC(=O)c2cccc(Cc3ccccc3)c2)COc2ccccc21 | 6.3 | – | – | 6.60 | –
O=C(N[C@H]1COCCNC1=O)c1cc(Cc2ccccc2)on1 | – | – | – | < 5.00 | –
CN1C(=O)[C@@H](NC(=O)c2cc(Cc3ccccc3)on2)CNc2ccccc21 | 5 | 800 | – | – | solubility [6]: 97 µg/mL (≈ 258 µM)
CN1C(=O)[C@@H](NC(=O)c2ncc(Cc3ccccc3)s2)COc2ccccc21 | 6.5 | – | – | – | –
O=C(N[C@@H]1CNc2ccccc2OC1)c1cc(Cc2ccccc2)on1 | – | – | – | < 5.00 | –
O=C(O)c1n[nH]c(Cc2ccccc2)n1 | – | – | – | – | Drug metabolism [7]: Metabolite_Detected
O=C(N[C@H]1COc2ccccc2NC1=O)c1n[nH]c(Cc2ccccc2)n1 | – | – | – | – | Drug metabolism [7]: Metabolite_Detected
CN1C(=O)[C@@H](NC(=O)c2cc(Cc3ccccc3)n(C)n2)COc2ccccc21 | 5.4 | 170 | 9.40 | – | –
CN1C(=O)[C@@H](NC(=O)c2coc(Cc3ccccc3)n2)COc2ccccc21 | 5.4 | – | – | 6.10 | –
CN1C(=O)[C@@H](NC(=O)c2cc(CN3CCCCC3)on2)COc2ccccc21 | – | – | – | < 5.00 | –
C[C@]1(NC(=O)c2cc(Cc3ccccc3)on2)COc2ccccc2NC1=O | – | – | – | < 5.00 | –
CN1C(=O)[C@@H](NC(=O)c2cc(Cc3ccccc3)on2)COc2ccccc21 | 5.9 | 380 | – | – | Vd (Rattus norvegicus [8]): 8.5 L/kg; solubility [6]: 30 µg/mL (≈ 79.5 µM); CL/F [9]: 69 mL/min/kg
CN1C(=O)[C@@H](NC(=O)c2c[nH]c(Cc3ccccc3)n2)COc2ccccc21 | 3.8 | – | – | 5.90 | –
CCN1C(=O)[C@@H](NC(=O)c2cc(Cc3ccccc3)on2)COc2ccccc21 | – | – | – | 5.50 | –
CN1C(=O)[C@@H](NC(=O)c2cc(CC3CCCCC3)on2)COc2ccccc21 | – | – | – | 6.60 | –
CC(C)Cc1cc(C(=O)N[C@H]2COc3ccccc3N(C)C2=O)no1 | – | – | – | 5.80 | –
CN1C(=O)[C@@H](NC(=O)c2nnc(Cc3ccccc3)o2)COc2ccccc21 | 4.9 | 130 | 9.10 | – | –
CN1C(=O)[C@@H](NC(=O)c2n[nH]c(C(O)c3ccccc3)n2)COc2ccccc21 (some centres not stated) | – | – | – | – | Drug metabolism [7]: Metabolite_Detected
CN1C(=O)[C@@H](NC(=O)c2cc(Cc3ccccc3)on2)COc2ccc(-c3n[nH]c(=O)o3)cc21 | 4.4 | 2100 | 9.30 | – | solubility [6]: 8 µg/mL (≈ 17.3 µM)
CN1C(=O)[C@@H](N)COc2ccccc21 | – | – | – | – | Drug metabolism [7]: Metabolite_Detected
